Source: PubChem
SENP1 FRET inh: inhibitors of human SENP1 SUMO protease catalytic domain; Q9P0U3; recombinant SENP1 catalytic domain, CyPet-SUMO1-YPet FRET cleavage; inhibition, % at 10 µM; 360,000 tested, 0.21% active;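 active means inhibition at least 30% at 10 µM, raw YFP signal under a set limit, fluorescence ratio 0.5 to 1.5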
Target sequence (Q9P0U3 419-644 limits assumed): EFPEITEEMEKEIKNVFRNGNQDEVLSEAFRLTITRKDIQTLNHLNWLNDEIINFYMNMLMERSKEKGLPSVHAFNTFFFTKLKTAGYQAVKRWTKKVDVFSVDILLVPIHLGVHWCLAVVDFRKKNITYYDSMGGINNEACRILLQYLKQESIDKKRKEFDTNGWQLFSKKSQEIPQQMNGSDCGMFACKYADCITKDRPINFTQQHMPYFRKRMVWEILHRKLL
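Assay system: hSENP1 catalytic domain, recombinant. Amount: SENP1 enzyme, 20 pM final. Schedule: 50 min reaction, RT, dark. Technique: FRET, CFP and YFP emission. Control set: no-enzyme wells low, DMSO-plus-enzyme wells high control.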
Arr AP2 block: inhibitors of human beta-arrestin and AP2 interaction; FITC-arrestin peptide / GST-AP2 beads, flow cytometry; AP2 beta2 appendage carries R879A mutation; inhibition, % at 10 µM; 340,000 tested, 0.31% active;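 active means inhibition above a set limit, near 3 SD of compounds lacking own fluorescence, cut at about 54% in these data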
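System: GST-AP2 R879A bound to glutathione beads, E. coli-expressed. Also added: 50 nM FITC-arrestin peptide. Schedule: compound with beads 12 min RT, then probe 1 h RT. Signal: bead flow cytometry, FITC channel. Read-out basis: percent response.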
NR3A LBD binder: NR3A (human) ligand-binding domain modulation. NR3A LBD differential scanning fluorimetry, Tm shift; 0% = protein alone, 100% = glycine-bound protein. Tm shift relative to glycine control, % at 25 µM. 340,000 tested, 2.5% active;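 active means melting temperature shift of at least 10% of the positive control shift, at one fixed dose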
H9c2 protect: protects H9c2 cardiomyocytes from peroxide injury; H2O2 injury protection, ATPLite, 2 h; 360,000 tested, 0.63% active; protection from H2O2 cell death, % at 20 µM;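 active means compounds giving at least 50% protection of heart cells from peroxide-induced death in the single-dose screen, raw or plate-pattern-corrected value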
iPSC survival up: increases survival of single human iPS cells | hiPSC single-cell survival, ATPlite luminescence; 100% = ROCK inhibitor wells, 0% = DMSO | 360,000 tested, 0.044% active | survival enhancement, % at 20 µM; in the data active means survival enhancement above about 18%;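 further: cells exposed to compounds for 16 hours before the ATP read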
FAS-TE inh: blocks the thioesterase domain of human fatty acid synthase | recombinant FAS-TE, OMFH fluorogenic substrate, fluorescence endpoint | P49327 | inhibition, % at 15 µM | 360,000 tested, 0.67% active | AID 602261;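 active means compounds whose normalised, plate-corrected inhibition of enzyme fluorescence in the single-dose primary screen is 50% or more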
A number is an active result; - = inactive; . = not tested or not shown. Most compounds without a hit are left out; they make up all but 4% or so of the library.

SMILES	SENP1 FRET inh	Arr AP2 block	NR3A LBD binder	H9c2 protect	iPSC survival up	FAS-TE inh
CC(=O)Nc1ccc(OCc2cn(CC(=O)c3ccc(O)cc3)nn2)cc1	-	.	.	-	-	-
C[C@@H]1CN([C@@H](C)CO)C(=O)c2cc(C3=CCCCC3)cnc2O[C@H]1CN(C)C(=O)Nc1cccc(F)c1	-	.	.	-	-	-
CCN(CC)c1ccc(C=C2C(=O)OC(c3ccccc3)OC2=O)cc1 (stereo not drawn)	-	-	31.6	-	-	-
CCC(CC)C(C(=O)NCc1ccccc1)N1CCN(C(=O)C2CCCO2)CC1 (stereo not drawn)	-	.	.	.	.	.
COc1cc(OC)c(C(=O)Nc2cc(S(=O)(=O)N3CCOCC3)ccc2N2CCOCC2)cc1OC	-	.	.	-	-	-
O=S(=O)(c1ccccc1)c1cnn2c(C(F)(F)F)cc(-c3ccc(F)cc3)nc12	-	-	14	-	-	-
Cc1ccccc1SCC(=O)Nc1cc(C(F)(F)F)ccc1N1CCOCC1	-	-	-	-	-	-
O=[N+]([O-])c1cc(Cl)ccc1NCCNc1ncc(C(F)(F)F)cc1Cl	-	-	14.3	-	-	-
C[C@@H]1O[C@@H](Oc2c(-c3ccc(O)c(O)c3)oc3cc(O)cc(O)c3c2=O)[C@H](O)[C@H](O)[C@H]1O	-	-	-	-	-	-
COc1ccc(-c2cc(-c3ccc(Cl)cc3)n[nH]2)c(O)c1	-	-	49	-	-	-
CC(C)(C)C(=O)NC(=S)Nc1ccccc1N1CCCC1	-	-	-	-	-	-
CCCOC(=O)Oc1ccc2c(=O)c(Oc3cc(C)cc(C)c3)coc2c1	-	-	-	-	25	-
COc1ccc(-c2cc(=O)c3ccccc3[nH]2)cc1	-	-	-	56	-	-
CCc1ccc(NC(=O)c2ccc(NC3=NC4CS(=O)(=O)CC4S3)cc2)cc1 (stereo not drawn)	-	-	12.7	-	-	-
CC(C)NC(=O)c1ccc2c(c1)S(=O)(=O)c1ccccc1C2=O	-	-	-	-	20	-
COc1cccc(/C=N/NC(=O)CNC(=O)c2ccncc2)c1O	-	-	-	60	-	-
Cc1nnc(SCC(=O)NC2(C#N)CCCCC2)n1N	-	.	.	-	-	-
COc1ccc(OCCNC(=O)c2ccc3nc(C)c(N(C)C(=O)CCc4ccccc4)n3c2)cc1	-	.	.	-	-	-
O=C(CCCCCn1c(=S)[nH]c2ccc(N3CCOCC3)cc2c1=O)NCc1ccc(Cl)cc1	-	-	-	-	-	-
O=C(COc1ccccc1Cl)NNC(=O)Cn1[nH]c(=O)c2ccccc2c1=O	-	-	-	92	-	-
CCOc1ccc(Br)cc1S(=O)(=O)Nc1cccc(S(=O)(=O)N(C)c2ccccc2)c1	-	-	12	-	-	-
CC(=O)c1c(C(C)=O)c(C)n(-c2nc(-c3cccs3)c(C)s2)c1C	-	-	12	-	-	-
CCOC(=O)CSc1nc(C(C)(C)C)cc(C(F)(F)F)c1C#N	-	-	-	-	-	-
Cc1ccc2cc(/C=N/Nc3nc4ccccc4[nH]3)c(Cl)nc2c1	-	-	12	-	-	-
CCC(=O)Nc1ccc2c(c1)OC[C@@H](C)N(Cc1cccc(F)c1)C[C@@H](C)[C@@H](OC)CN(C)C2=O	-	.	.	.	.	.
SMILES	SENP1 FRET inh	Arr AP2 block	NR3A LBD binder	H9c2 protect	iPSC survival up	FAS-TE inh
CCOC(=O)C1CCCN(C(=O)c2cccnc2Oc2ccccc2)CC1 (stereo not drawn)	-	.	.	-	-	-
CC(C)COC(=O)N(C)C[C@@H]1OCc2cnnn2CCCC(=O)N([C@H](C)CO)C[C@H]1C	-	.	.	-	-	-
OC(CNCc1ccco1)Cn1c2ccc(Br)cc2c2cc(Br)ccc21 (stereo not drawn)	-	-	24	-	-	-
Cn1c(=O)oc2cc(S(=O)(=O)N3CCC(C(=O)NCc4cccs4)CC3)ccc21	-	-	-	-	-	-
COc1ccc(OCC(=O)Nc2ccc(N3CCN(C(=O)c4ccccc4C)CC3)cc2)cc1	-	-	18	-	-	-
CCOC(=O)c1ccc(NC(=O)Nc2ccc(F)cc2)cc1	-	-	35	-	-	-
COc1cccc(C(=O)/C=C/Nc2ccc(S(=O)(=O)Nc3ccc(C(C)=O)cc3)cc2)c1	-	-	24.4	-	-	-
CCCCC(=O)N(C)c1c(CC)nc2c(OCc3ccccc3C)cccn12	-	.	.	-	-	-
CC(=O)c1cccc(NC(=O)C(C)OC(=O)c2cccc(S(=O)(=O)N3CCN(C)CC3)c2)c1 (stereo not drawn)	-	-	-	-	-	-
Cc1cccc(CNC(=O)c2sc(=O)n(Cc3c(C)cccc3C)c2C)c1	-	.	.	-	-	-
CCC1=NN(C(=O)c2ccc(C)cc2)C(O)(c2ccc(Br)cc2)C1 (stereo not drawn)	-	-	-	-	-	-
CNC(=O)c1c(NC(=O)CCS(=O)(=O)c2ccc(Cl)cc2)sc2c1CCN(C(=O)OC)C2	-	-	10	-	-	-
Cc1c(C(=O)OCC(=O)Nc2ccccc2OC(F)F)cccc1[N+](=O)[O-]	-	-	-	-	-	-
COc1cccc(/C=N/NC(=O)c2ccc(-c3ccccc3)cc2)c1O	-	-	26	-	-	-
Cc1ccc2cccc(Oc3ncnc4scc(-c5ccccc5)c34)c2n1	-	-	-	-	-	-
COc1ccc(NC(=O)c2cccc3ccccc23)cc1	-	-	21.8	-	-	-
N#CCC(CNc1ncc(C(F)(F)F)cc1Cl)OC(=O)c1ccc(Cl)cc1 (stereo not drawn)	-	-	11	-	-	-
COc1ccc(N2C(=O)C3CCCCC3C2=O)cc1NC(=O)c1ccccc1 (stereo not drawn)	-	-	38.5	-	-	-
Cc1cc(C)n(CCC(=O)N/N=C/c2ccccc2O)n1	-	-	-	54	-	-
COc1cccc(NC(=O)Nc2nnc(CC(=O)Nc3ccccc3)s2)c1	-	-	23	-	-	-
COc1cc2c(cc1OC)C1=NC(=O)CN1C(SCc1ccccc1C)=N2	-	-	26	-	-	-
CCOC(=O)c1sc(NC(=O)Nc2ccc(F)cc2)nc1C	-	-	-	-	-	-
CC(=O)c1ccccc1OCCCN1CCCCC1	-	-	-	53	-	-
N#Cc1ccc(C#Cc2ccc3oc4ccccc4c(=O)c3c2)cc1	-	-	-	-	-	-
O=C(NNC(=O)c1ncc(Cl)c(Cl)c1Cl)c1ccc(F)cc1	-	-	-	78	-	-
O=c1c2cc(N3CCOCC3)ccc2[nH]c(=S)n1Cc1ccc(Cl)cc1	-	-	38	-	-	-
COc1ccc(-c2nc(C#N)c(NCCCN(C)C)o2)cc1OC	-	-	-	-	-	-
CC(=O)N1CCN(C(=O)c2ccc(S(=O)(=O)Nc3cccc(C(F)(F)F)c3)cc2)CC1	-	-	.	-	-	-
